How the values were obtained:
[1] = target: T1, Stimulator of interferon genes protein (Homo sapiens, UniProt Q86WV6); assay: Activation of human STING (139 to 379 residues) expressed in THP1-Blue ISG cells at 10 uM incubated for 24 hrs by quanti-blue SEAP reporter gene assay relative to control; assay type: cell-based; conditions: filed as activator
How it was run: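 THP1-Blue-ISG cells (1 × 10⁵/well) treated for 24 h; single-concentration screen at 10 μM. SEAP ISG reporter in 20 μL supernatant read with QUANTI-Blue at 650 nm. Activation given as fold over control, averaging at least two experiments.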

[2] = target: T1, Stimulator of interferon genes protein; assay: Activation of human STING expressed in THP1-Dual cells incubated for 24 hrs by secreted luciferase reporter gene assay
[3] = target: T2, Stimulator of interferon genes protein (Mus musculus, UniProt Q3TBT3); assay: Activation of mouse STING expressed in RAW-Lucia ISG cells incubated for 24 hrs by secreted luciferase reporter gene assay
T2 sequence (Q3TBT3 whole entry): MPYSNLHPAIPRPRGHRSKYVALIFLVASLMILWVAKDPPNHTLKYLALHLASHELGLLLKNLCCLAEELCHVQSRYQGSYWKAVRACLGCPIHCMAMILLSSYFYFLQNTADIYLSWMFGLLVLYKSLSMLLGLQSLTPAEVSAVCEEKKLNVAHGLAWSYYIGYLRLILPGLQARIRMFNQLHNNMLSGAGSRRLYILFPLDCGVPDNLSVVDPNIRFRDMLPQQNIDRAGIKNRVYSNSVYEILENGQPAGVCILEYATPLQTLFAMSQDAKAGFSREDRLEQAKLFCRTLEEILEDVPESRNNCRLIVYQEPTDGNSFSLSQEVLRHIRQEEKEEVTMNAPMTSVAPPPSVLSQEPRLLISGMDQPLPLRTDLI

[4] = target: T3, Stimulator of interferon genes protein (Mus musculus) (UniProt Q3TBT3); assay: Activation of mouse STING expressed in RAW-Lucia ISG cells at 50 uM incubated for 24 hrs by QUANTI-Luc luciferase reporter gene assay relative to control; conditions: filed as activator
T3 sequence (whole entry): T2 sequence (Q3TBT3 whole entry)

[5] = Half life in rat at 1 mg/kg, iv; assay type: ADME, organism-based; conditions: in vivo
[6] = AUClast in rat at 1 mg/kg, iv; assay type: ADME, organism-based; design: time 0 - last, route intravenous, dose 1 mg/kg; conditions: in vivo
[7] = Observed AUCinfinity in rat at 1 mg/kg, iv; assay type: ADME, organism-based; design: time infinity, route intravenous, dose 1 mg/kg; conditions: in vivo
[8] = Observed clearance in rat at 1 mg/kg, iv; assay type: ADME, organism-based; conditions: in vivo
[9] = Observed MRT infinity in rat at 1 mg/kg, iv; assay type: ADME, organism-based; conditions: in vivo
[10] = Observed volume of distribution at steady state in rat at 1 mg/kg, iv; assay type: ADME, organism-based; conditions: in vivo, read-out: Vdss
[11] = target: T3, Stimulator of interferon genes protein (Mus musculus); assay: Activation of mouse STING expressed in RAW-Lucia ISG cells at 50 uM incubated for 24 hrs by quanti-blue SEAP reporter gene assay relative to control; assay type: cell-based; conditions: filed as activator
[12] = Solubility of the compound; assay type: physicochemical
[13] = target: Voltage-gated inwardly rectifying potassium channel KCNH2 (Homo sapiens, UniProt Q12809); assay: Inhibition of human ERG
Chain of Voltage-gated inwardly rectifying potassium channel KCNH2 (Q12809 whole entry): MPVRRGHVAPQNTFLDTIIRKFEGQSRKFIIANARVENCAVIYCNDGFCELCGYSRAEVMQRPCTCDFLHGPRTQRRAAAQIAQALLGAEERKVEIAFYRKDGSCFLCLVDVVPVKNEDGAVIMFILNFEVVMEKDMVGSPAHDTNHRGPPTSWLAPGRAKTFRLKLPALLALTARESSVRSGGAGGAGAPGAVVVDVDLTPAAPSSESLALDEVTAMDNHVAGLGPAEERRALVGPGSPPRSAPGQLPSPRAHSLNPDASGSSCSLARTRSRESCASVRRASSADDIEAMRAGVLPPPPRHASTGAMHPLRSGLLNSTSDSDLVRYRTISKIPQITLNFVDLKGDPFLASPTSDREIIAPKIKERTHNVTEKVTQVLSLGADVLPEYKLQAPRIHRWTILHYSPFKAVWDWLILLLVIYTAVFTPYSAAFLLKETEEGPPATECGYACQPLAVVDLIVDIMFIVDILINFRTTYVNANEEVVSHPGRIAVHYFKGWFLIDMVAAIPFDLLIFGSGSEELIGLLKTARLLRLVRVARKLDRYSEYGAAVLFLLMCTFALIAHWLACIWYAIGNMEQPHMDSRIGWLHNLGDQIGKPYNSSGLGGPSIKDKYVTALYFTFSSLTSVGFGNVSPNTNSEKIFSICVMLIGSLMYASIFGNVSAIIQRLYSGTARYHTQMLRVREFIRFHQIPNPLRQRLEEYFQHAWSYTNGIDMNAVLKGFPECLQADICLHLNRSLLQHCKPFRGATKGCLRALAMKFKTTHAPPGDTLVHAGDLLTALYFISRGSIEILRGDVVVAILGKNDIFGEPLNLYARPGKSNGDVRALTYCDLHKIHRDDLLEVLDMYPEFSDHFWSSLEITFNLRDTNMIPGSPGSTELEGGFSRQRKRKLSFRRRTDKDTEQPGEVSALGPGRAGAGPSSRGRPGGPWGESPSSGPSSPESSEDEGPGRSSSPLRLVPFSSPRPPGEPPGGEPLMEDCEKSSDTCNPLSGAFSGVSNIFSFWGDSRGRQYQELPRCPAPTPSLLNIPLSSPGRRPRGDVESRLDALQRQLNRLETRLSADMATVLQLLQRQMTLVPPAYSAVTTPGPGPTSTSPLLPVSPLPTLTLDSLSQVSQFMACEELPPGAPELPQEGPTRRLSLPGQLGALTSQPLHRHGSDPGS

T1 sequence (Q86WV6 whole entry, the tested form may be a part): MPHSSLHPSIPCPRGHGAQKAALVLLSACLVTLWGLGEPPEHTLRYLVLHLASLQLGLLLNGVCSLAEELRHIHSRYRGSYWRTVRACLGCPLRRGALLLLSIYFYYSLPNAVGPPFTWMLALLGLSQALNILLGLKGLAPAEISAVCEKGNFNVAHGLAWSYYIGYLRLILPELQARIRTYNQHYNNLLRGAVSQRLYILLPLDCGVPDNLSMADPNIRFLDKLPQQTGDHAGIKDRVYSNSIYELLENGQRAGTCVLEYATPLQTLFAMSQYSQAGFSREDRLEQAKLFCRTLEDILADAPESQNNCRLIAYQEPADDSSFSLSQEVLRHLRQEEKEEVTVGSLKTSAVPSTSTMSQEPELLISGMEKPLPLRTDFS

fold change (FC) [1]	EC50 [2]	EC50 [3]	fold change (FC) [4]	fold change (FC) [11]	Structure (SMILES)	also measured
16.7	2.66 µM	> 50 µM	0.96	–	CCn1nc(C)cc1C(=O)/N=c1\[nH]c2cc(-c3ncn[nH]3)cc(OC)c2n1C/C=C/Cn1/c(=N/C(=O)c2cc(C)nn2CC)[nH]c2cc(C(N)=O)cc(OCCCO)c21	–
–	–	–	–	–	CCn1nc(C)cc1C(=O)Nc1nc2cc(C(N)=O)cc(OC)c2n1C/C=C/Cn1c(NC(=O)c2cc(C)nn2CC)nc2cc(C(N)=O)cc(OCCCN3CCOCC3)c21 [listing 1 of 2 here]	half-life [5]: 68.4 min; AUC(0-t) [6]: 657 ng·h/mL; AUC(0-inf) [7]: 666 ng·h/mL; clearance [8]: 26 mL/min/kg; MRT inf [9]: 38 min; Vd [10]: 0.965 L/kg
18.3	1.54 µM	> 50 µM	0.99	–	CCn1nc(C)cc1C(=O)/N=c1\[nH]c2cc(C3=NCCO3)cc(OC)c2n1C/C=C/Cn1/c(=N/C(=O)c2cc(C)nn2CC)[nH]c2cc(C(N)=O)cc(OCCCN3CCOCC3)c21	–
1.22	–	–	1.21	–	CCn1nc(C)cc1C(=O)/N=c1\[nH]c2cc(-c3ncc[nH]3)cc(OC)c2n1C/C=C/Cn1/c(=N/C(=O)c2cc(C)nn2CC)[nH]c2cc(-c3ncc[nH]3)cc(OCCCN3CCOCC3)c21	–
17	0.33 µM	> 50 µM	2.17	–	CCn1nc(C)cc1C(=O)/N=c1\[nH]c2cc(C(N)=O)cc(OC)c2n1C/C=C/Cn1/c(=N/C(=O)c2cc(C)nn2CC)[nH]c2cc(-c3ncn[nH]3)cc(OCCCN3CCOCC3)c21	–
11.1	26 µM	> 50 µM	1.34	–	CCn1nc(C)cc1C(=O)/N=c1\[nH]c2cc(-c3ncn[nH]3)cc(OC)c2n1C/C=C/Cn1/c(=N/C(=O)c2cc(C)nn2CC)[nH]c2cc(C#N)cc(OCCCN3CCOCC3)c21	–
17.3	0.79 µM	> 50 µM	1.18	–	CCn1nc(C)cc1C(=O)/N=c1\[nH]c2cc(C(N)=O)cc(OC)c2n1C/C=C/Cn1/c(=N/C(=O)c2cc(C)nn2CC)[nH]c2cc(-c3ncc[nH]3)cc(OCCCN3CCOCC3)c21	–
1.28	–	–	–	1.2	CCn1nc(C)cc1C(=O)/N=c1\[nH]c2cc(-c3ncn[nH]3)cc(OC)c2n1CCCCn1/c(=N/C(=O)c2cc(C)nn2CC)[nH]c2cc(C(N)=O)cc(OCCCN3CCOCC3)c21	–
9	–	–	–	1.4	COc1cc(C(N)=O)cc2nc(C(=O)CCC(=O)O)n(C/C=C/Cn3c(C(=O)CCC(=O)O)nc4cc(C(N)=O)cc(OCCCN5CCOCC5)c43)c12	–
–	–	–	–	–	CCn1nc(C)cc1C(=O)/N=c1\[nH]c2cc(-c3ncn[nH]3)cc(OC)c2n1C/C=C/Cn1/c(=N/C(=O)c2cc(C)nn2CC)[nH]c2cc(C(N)=O)cc(OCCCN3CCOCC3)c21.Cl.Cl.Cl	solubility [12]: 71.3 mg/mL; IC50 [13]: > 40 µM
0.95	–	–	0.9	–	CCn1nc(C)cc1CCc1nc2cc(C(N)=O)cc(OC)c2n1C/C=C/Cn1c(CCc2cc(C)nn2CC)nc2cc(C(N)=O)cc(OCCCN3CCOCC3)c21	–
18.8	2.55 µM	> 50 µM	0.92	–	CCn1nc(C)cc1C(=O)/N=c1\[nH]c2cc(-c3nc(C)n[nH]3)cc(OC)c2n1C/C=C/Cn1/c(=N/C(=O)c2cc(C)nn2CC)[nH]c2cc(C(N)=O)cc(OCCCN3CCOCC3)c21	–
1.58	–	–	–	1.1	CCn1nc(C)cc1C(=O)/N=c1\[nH]c2cc(-c3ncn[nH]3)cc(OC)c2n1C/C=C/Cn1/c(=N/C(=O)c2cc(C)nn2CC)[nH]c2cc(C(N)=O)c3c(c21)OCCO3	–
17.5	3.28 µM	> 50 µM	1.42	–	CCn1nc(C)cc1C(=O)/N=c1\[nH]c2cc(-c3ncc[nH]3)cc(OC)c2n1C/C=C/Cn1/c(=N/C(=O)c2cc(C)nn2CC)[nH]c2cc(C(N)=O)cc(OCCCN3CCOCC3)c21	–
4.9	–	–	1.18	–	CCn1nc(C)cc1C(=O)/N=c1\[nH]c2cc(-c3ncn[nH]3)cc(OC)c2n1C/C=C/Cn1/c(=N/C(=O)c2cc(C)nn2CC)[nH]c2cc(-c3ncn[nH]3)cc(OCCCN3CCOCC3)c21	–
0.86	–	–	–	0.93	CCn1nc(C)cc1C(=O)/N=c1\[nH]c2cc(C(N)=O)cc(OC)c2n1C/C=C/Cn1c(C(=O)CCC(=O)O)nc2cc(C(N)=O)cc(OCCCN3CCOCC3)c21	–
–	–	–	–	–	CCn1nc(C)cc1C(=O)Nc1nc2cc(C(N)=O)cc(OC)c2n1C/C=C/Cn1c(NC(=O)c2cc(C)nn2CC)nc2cc(C(N)=O)cc(OCCCN3CCOCC3)c21 [listing 2 of 2 here]	IC50 [13]: > 40 µM
13.4	1.02 µM	> 50 µM	1.07	–	CCn1nc(C)cc1C(=O)/N=c1\[nH]c2cc(C(N)=O)cc(OC)c2n1C/C=C/Cn1/c(=N/C(=O)c2cc(C)nn2CC)[nH]c2cc(C#N)cc(OCCCN3CCOCC3)c21	–
17.2	–	–	1.16	–	CCn1nc(C)cc1C(=O)/N=c1\[nH]c2cc(-c3cn(CCOCCOC)nn3)cc(OC)c2n1C/C=C/Cn1/c(=N/C(=O)c2cc(C)nn2CC)[nH]c2cc(C(N)=O)cc(OCCCN3CCOCC3)c21	–
17	–	–	–	1.14	CCn1nc(C)cc1C(=O)/N=c1\[nH]c2cc(-c3ncn[nH]3)cc(OC)c2n1C/C=C/Cn1/c(=N/C(=O)c2cc(C)nn2CC)[nH]c2cc(C(N)=O)c3ccoc3c21	–
3.86	> 50 µM	> 50 µM	0.48	–	CCn1nc(C)cc1C(=O)/N=c1\[nH]c2cc(-c3ncn[nH]3)cc(OC)c2n1[C@H]1CC[C@H](n2/c(=N/C(=O)c3cc(C)nn3CC)[nH]c3cc(C(N)=O)cc(OCCCN4CCOCC4)c32)CC1	–
6.16	29.1 µM	> 50 µM	1.01	–	COC(=O)CCC(=O)c1nc2cc(C(N)=O)cc(OC)c2n1C/C=C/Cn1c(C(=O)CCC(=O)OC)nc2cc(C(N)=O)cc(OCCCN3CCOCC3)c21	–
0.98	–	–	0.96	–	CCn1nc(C)cc1/C=C/c1nc2cc(C(N)=O)cc(OC)c2n1C/C=C/Cn1c(/C=C/c2cc(C)nn2CC)nc2cc(C(N)=O)cc(OCCCN3CCOCC3)c21	–
1.14	–	–	–	0.59	CCn1nc(C)cc1C(=O)/N=c1\[nH]c2cc(-c3ncn[nH]3)cc(OC)c2n1[C@H]1CC[C@@H](n2/c(=N/C(=O)c3cc(C)nn3CC)[nH]c3cc(C(N)=O)cc(OCCCN4CCOCC4)c32)CC1	–
0.83	–	–	–	0.9	CCn1nc(C)cc1C(=O)/N=c1\[nH]c2cc(C(N)=O)cc(OC)c2n1C/C=C/Cn1c(C(=O)CCC(=O)OC)nc2cc(C(N)=O)cc(OCCCN3CCOCC3)c21	–
7.9	> 50 µM	> 50 µM	–	1.16	CCn1nc(C)cc1C(=O)/N=c1\[nH]c2cc(C#N)cc(OC)c2n1C/C=C/Cn1/c(=N/C(=O)c2cc(C)nn2CC)[nH]c2cc(C#N)cc(OCCCN3CCOCC3)c21	–

Source: ChEMBL document CHEMBL4808161, “Structure-Activity Relationship Study of Amidobenzimidazole Analogues Leading to Potent and Systemically Administrable Stimulator of Interferon Gene (STING) Agonists” (J Med Chem, 2021)
